Most compounds without a hit are left out; they make up all but 2% or so of the library.
PLC-beta3 inh: blocks human PLC-beta3 enzyme activity. Purified PLC-beta3, fluorogenic substrate, fluorescence. Q01970. inhibition, % at 12.2 µM. hit rate 0.18% among 370,000; in the data active means inhibition above about 11%;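 further: 0% = median of compound wells on plate and 100% = full blocker control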
IMP-1 inhibitor: inhibitors of Pseudomonas aeruginosa IMP-1 metallo-beta-lactamase; purified IMP-1, nitrocefin hydrolysis, epi-absorbance fluorescence; inhibition, % at 5.6 µM; hit rate 0.45% among 290,000;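 active means inhibition above the mean plus 3 SD of all compounds in the same screening run, cut at about 4.5% in these data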;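 further: 0% = IMP-1 with DMSO and 100% = DMSO wells lacking enzyme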
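System: purified IMP-1; amount: IMP-1 0.2 nM before substrate addition; compound: single dose, 5.6 µM; times: 25 °C, 15 min preincubation, 25 min reaction; signal: Epi-absorbance via hydrolysed-nitrocefin quenching of white-plate fluorescence, 480/530 nm, EDTA stop; benchmarks: DMSO with and without IMP-1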
PLC-gamma1 inh: inhibitors of human phospholipase C gamma1; P19174; purified PLC-gamma1, fluorogenic substrate, fluorescence; inhibition, % at 12.2 µM; hit rate 0.84% among 370,000; in the data active means inhibition above about 9.5%
Target sequence (P19174 whole entry, looked up): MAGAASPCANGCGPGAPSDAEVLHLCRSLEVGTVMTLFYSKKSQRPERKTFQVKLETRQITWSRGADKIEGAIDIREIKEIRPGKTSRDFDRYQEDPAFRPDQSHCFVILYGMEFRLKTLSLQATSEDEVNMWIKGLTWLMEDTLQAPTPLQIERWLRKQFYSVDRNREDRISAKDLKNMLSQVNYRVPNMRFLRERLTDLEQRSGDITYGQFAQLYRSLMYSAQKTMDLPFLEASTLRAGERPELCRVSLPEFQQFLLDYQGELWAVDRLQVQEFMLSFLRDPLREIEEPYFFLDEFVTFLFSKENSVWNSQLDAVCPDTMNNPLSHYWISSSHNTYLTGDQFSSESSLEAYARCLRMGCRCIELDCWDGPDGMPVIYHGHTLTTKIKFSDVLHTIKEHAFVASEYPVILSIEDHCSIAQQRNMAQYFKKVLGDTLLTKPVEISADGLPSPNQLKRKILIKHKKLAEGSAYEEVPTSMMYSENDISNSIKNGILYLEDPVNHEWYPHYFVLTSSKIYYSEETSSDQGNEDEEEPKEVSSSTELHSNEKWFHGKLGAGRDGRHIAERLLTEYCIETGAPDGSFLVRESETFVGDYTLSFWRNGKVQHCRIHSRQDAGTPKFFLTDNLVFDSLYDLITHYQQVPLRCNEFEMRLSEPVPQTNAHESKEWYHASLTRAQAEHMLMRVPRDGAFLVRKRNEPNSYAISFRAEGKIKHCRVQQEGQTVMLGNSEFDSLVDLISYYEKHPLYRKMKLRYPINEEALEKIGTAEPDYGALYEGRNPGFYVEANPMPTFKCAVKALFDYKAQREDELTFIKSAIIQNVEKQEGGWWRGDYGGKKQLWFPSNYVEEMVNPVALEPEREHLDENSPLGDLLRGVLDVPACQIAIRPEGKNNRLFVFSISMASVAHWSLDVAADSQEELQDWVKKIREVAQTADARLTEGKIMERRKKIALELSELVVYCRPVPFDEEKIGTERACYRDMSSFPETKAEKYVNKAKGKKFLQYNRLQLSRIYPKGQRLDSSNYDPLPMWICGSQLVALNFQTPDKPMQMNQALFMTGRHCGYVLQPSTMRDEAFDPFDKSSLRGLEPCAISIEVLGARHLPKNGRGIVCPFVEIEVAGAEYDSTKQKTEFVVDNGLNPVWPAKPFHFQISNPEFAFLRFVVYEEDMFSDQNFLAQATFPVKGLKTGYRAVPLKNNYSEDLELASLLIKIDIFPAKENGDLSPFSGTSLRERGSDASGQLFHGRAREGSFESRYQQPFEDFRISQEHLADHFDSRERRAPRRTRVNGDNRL
PvdQ inh: blocks Pseudomonas aeruginosa PvdQ acylase activity | hit rate 0.063% among 340,000 | purified PvdQ acylase, fluorescence plate reader | inhibition, % at 10 µM; in the data active means inhibition above about 30%, passing the limit was not always enough;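 further: 0% = vehicle neutral wells and 100% = reference inhibitor wells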
VIM-2 inhibitor: inhibitors of Pseudomonas aeruginosa VIM-2 metallo-beta-lactamase | purified VIM-2, nitrocefin hydrolysis, epi-absorbance fluorescence | inhibition, % at 5.6 µM | AID 1527 | hit rate 0.89% among 290,000;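 active means inhibition above the mean of all tested compounds plus 3 SD, cutoff set per screening run, cut at about 7.5% in these data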;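 further: red hydrolysis product quenches plate fluorescence so inhibitors raise well fluorescence; 0% = enzyme with DMSO and 100% = DMSO without enzyme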
* = called active by the depositor; i = inactive; / = not tested or not shown; ! = not confirmed by another sample.

SMILES | PLC-beta3 inh | IMP-1 inhibitor | PLC-gamma1 inh | PvdQ inh | VIM-2 inhibitor
O=S(=O)(c1ccc(Cl)cc1)N1CCC(N2CCCCCC2)CC1 | 3 | 5.7* | 6 | -2 | -2
COc1c(C=O)cc2c3c1CCCN3CCC2 | -36 | -2 | -23 | -1 | -1
Cc1ccc(S(=O)(=O)N2CCN(C(=O)CC3CCCC3)CC2)cc1 | 7 | 4.5* | 6 | -2 | 3
CCc1nc(SCC(=O)N2CCN(C(=O)c3ccco3)CC2)c2c3c(sc2n1)CCCC3 | 3 | -2 | 1 | -8 | 9.7*
Cc1c(O)c(CN2CCCC2)cc2c3c(c(=O)oc12)CCC3 | i | -3 | i | -6 | 9.6*
FC(F)(F)Oc1cccc(Cn2ccc3ccc(-c4ccc5ccn(Cc6ccccc6)c5c4)cc32)c1 | -77 | / | -57 | / | /
COc1cccc(-c2cc(C(=O)O)no2)c1 | -22 | -4 | -15 | -5 | -1
Cc1ccccc1C(=O)N[C@H](C(=O)N1CCC[C@H]1C(=O)NC1CCCC1)C1CCCCC1 | 6 | / | 2 | / | /
Cc1cc(C)nc(N(C#N)Cc2cccc([N+](=O)[O-])c2)n1 | 0 | 0 | -3 | 36* | 2
CC(C)CNS(=O)(=O)CC1NCc2cc3c(cc21)OCO3 (centres undefined) | -2 | / | -1 | / | /
COC(=O)[C@H](C(C)C)N1Cc2nnn(CC3CCCCC3)c2-c2cc(F)ccc2S1(=O)=O | 2 | / | 3 | / | /
C=CCN1[C@@H](CC(C)C)COc2cccc(F)c2S1(=O)=O | -4 | / | 1 | / | /
C/C(=N\NC(N)=S)c1ccc(-n2ccnc2)cc1 | -4 | -2 | 2 | -10 | 10.0*
Cc1ccccc1C(=O)N(C)[C@H]1C[C@H]2c3[nH]c4c(-c5ccccc5)cccc4c3CCN2C(=O)[C@H]1[C@H](C)O | -22 | / | -12 | / | /
Cc1ccnc(SCc2cc(=O)c(OC(=O)c3ccc(C)c([N+](=O)[O-])c3)co2)n1 | 0 | / | 2 | / | /
CO[C@@H]1CN(C)C(=O)c2ccc(NC(=O)c3ccccc3F)cc2OC[C@@H](C)N(CC2CCOCC2)C[C@@H]1C | 11* | / | 3 | / | /
CSc1nc2c(c(-c3ccc(O)cc3)c1C#N)CCC2 | -166 | -4 | -131 | -9 | 7.8*
O=C(O)CC(C(=O)O)N1C(=O)/C(=C/c2ccc(-c3nc4ccccc4s3)o2)SC1=S (centres undefined) | -72 | 5.6* | -10 | 6 | -1
COc1ccccc1C1=NOC(CN2C(=O)c3ccccc3S2(=O)=O)C1 (centres undefined) | -5 | -4 | 1 | 2 | 7.7*
COC(=O)C1CCC(=S)N1C(=O)c1ccccc1 (centres undefined) | 0 | 20* | 3 | -10 | 1
CC(C)n1c(-c2ccc(C(C)(C)C)cc2)n[nH]c1=S | 2 | 0 | 0 | -12 | -4
CC(C)(C)N(NC(=O)Nc1cccc(F)c1)C(=O)c1ccccc1Cl | 10 | / | 8 | / | /
O=C(CC1SC(=Nc2ccccc2)N(CCO)C1=O)Nc1ccccc1 (centres undefined) | 4 | -5 | 2 | 4 | -1
CCOC(=O)C1CCN(C(=O)c2cc3c(=O)n4ccccc4nc3s2)CC1 | i | -3 | i | -8 | 1
O=[N+]([O-])c1ccc(Sc2ccccc2Cl)nc1 | 2 | -3 | 3 | 65* | -3
SMILES | PLC-beta3 inh | IMP-1 inhibitor | PLC-gamma1 inh | PvdQ inh | VIM-2 inhibitor
COc1ccccc1/C=C1\SC(=S)N(C(C(=O)O)c2ccccc2)C1=O (centres undefined) | -11 | -1 | -5 | 8 | 9.4*
COc1ccc(N(CC(=O)O)S(=O)(=O)c2ccc(C)cc2)cc1Cl | 0 | -1 | 1 | 15 | 11*
O=C(c1nn2c(C(F)(F)F)cc(-c3ccccc3)nc2c1Cl)N1CCN2CCCC2C1 (centres undefined) | -28 | -1 | -16 | -15 | 9.1*
Cc1[nH]c2ccccc2c1C(=O)COC(=O)c1ccc[n+]([O-])c1 | -7 | 2 | 2 | -2 | 8.9*
c1nc(NCC2CC2)c2cc(-c3ccc4c(c3)OCO4)ccc2n1 | -246 | / | -183 | / | /
CCN(CC)c1ccc(N=Nc2ncn[nH]2)cc1 | 12* | -7 | 3 | -16 | -7
CCCCCCNC(=O)c1c(O)c2cccc3c2n(c1=O)CCC3 | 0 | -3 | 1 | 4 | -3
CCCCCCCCN1CCS(=O)(=O)N(Cc2ccccc2)C(C(=O)OC)C1 (centres undefined) | 2 | / | 0 | / | /
Cc1cc2oc(=O)c(CC(=O)NCCCO)c(C)c2c2occ(C(C)(C)C)c12 | -152 | -3 | -117 | 7 | -2
COC(=O)C1=C(N)Oc2cc(N(C)C)ccc2C1c1ccccc1OC (centres undefined) | -60 | 7.5* | -49 | -3 | -1
C=CCN(C)CC#Cc1ccccc1C | -2 | / | -2 | / | /
COC(=O)[C@]12C[C@H](CC(=O)NCCC(C)C)C(=O)N(CCC3=CCCCC3)C1=C[C@H](C(C)C)O[C@@H]2C1CC1 | -3 | / | -1 | / | /
Cc1ccc(C2C(C(=O)c3cccs3)=C(O)C(=O)N2c2nnc(C)s2)cc1 (centres undefined) | -239 | 20* | -169 | 18 | 20*
COC(=O)c1cc(S(=O)(=O)NCCc2ccc(SC)cc2)c[nH]1 | -14 | 34* | 0 | -19 | -1
Cc1cccc(C2=CC(=O)CC(C)(C)C2=O)c1 | 1 | / | 2 | / | /
Cc1cccc(NC(=O)c2cccc(N3C(=O)CCC3=O)c2)c1 | -5 | -3 | -2 | -10 | -3
COc1cccc(Cn2cc(COC(=O)N(C)Cc3ccccc3)nn2)c1 | 0 | / | 0 | / | /
O=C(OCC#CCSc1nnc(-c2cccc(F)c2)o1)c1ccc(F)cc1 | 0 | / | 1 | / | /
COc1ccc(C(=O)CC2OC(=O)c3ccccc32)cc1OC (centres undefined) | -6 | 4.9* | 0 | -9 | 0
O=C(COC(=O)c1cccs1)Nc1cccc(S(=O)(=O)N2CCOCC2)c1 | 2 | -4 | 0 | -18 | 0
c1cncc(Nc2c3ccccc3nc3ccccc23)c1 | -228 | -1 | -183 | 6 | 10*
O=C(CCc1ccccc1)N[C@H]1[C@@H](OC(=O)c2cccnc2)CCC[C@@]12C(=O)N(Cc1ccccc1)c1ccccc12 | 5 | / | 6 | / | /
Cc1cc(C)c2ccc(C(=O)O)nc2c1O | 0 | -3 | -1 | -6 | 9.7*
COC(=O)c1c(/N=C/N(C)C)sc2c1CCN(c1ncc(C(F)(F)F)cc1Cl)C2 | -27 | 5.0* | -19 | -9 | -1
COc1ccccc1C(=O)n1ccc2ccc(-c3ccc4ccn(Cc5ccccc5)c4c3)cc21 | -180 | / | -113 | / | /
O=c1oc2c(CN3CCOCC3)c(O)c(Cl)cc2c2c1CCCC2 | i | 5.3* | i | -17 | 2
O=C(Cn1c(=O)oc2cc(S(=O)(=O)N3CCCC3)ccc21)NC1CCCCC1 | -2 | -2 | -1 | 1 | -3

Source: PubChem BioAssay (several laboratories)
